From ChEMBL document CHEMBL2375288, “Synthesis and pharmacokinetic profile of highly deuterated brecanavir analogs” (Eur J Med Chem, 2013) come the findings set out here.

What is called clearance is the volume of plasma or blood freed of the substance per unit of time. Broadly, the half-life is the time needed for the level to fall by half in the phase considered.

In data set [1] the test system is Hepatocyte. The experiment in a line: Drug metabolism in rat hepatocytes assessed as formation of -[2H]-6-(5-((N-((2R,3S)-3-(((3R,3aS,6aR)-hexahydrofuro[2,3-b]furan-3-yloxy)carbonylamino)-2-hydroxy-4-(4-((2-methylthiazol-4-yl)methoxy)phenyl)butyl)-N-isobutylsulfamoyl)methyl)-2-methoxyphenoxy)-3,4,5-trihydroxytetrahydro-2H-pyran-2-carboxylic acid at 10 uM after 4 hrs by LC/MS/MS analysis. It counts as ADME, cell-based.

Data set [2] can be described thus: Plasma clearance in rat at 0.25 mg/kg, iv. It counts as ADME, organism-based. More on the design: dose 0.25 mg/kg, route intravenous. In short, it runs like this: (§1)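 Intravenous dosing at 0.25 mg/kg in fed rats, given as a solution in DMSO/solutol/mannitol (2.5/10/87.5).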
In data set [3] the test system is Hepatocyte. Description: Drug metabolism in human hepatocytes assessed as formation of -[2H]-(3R,3aS,6aR)-hexahydrofuro[2,3-b]furan-3-yl (2S,3R)-4-(1-(3,4-dihydroxyphenyl)-N-isobutylmethylsulfonamido)-3-hydroxy-1-(4-((2-methylthiazol-4-yl)methoxy)phenyl)butan-2-ylcarbamate at 10 uM after 4 hrs by LC/MS/MS analysis. The data set is classed as ADME, cell-based.
Data set [4] is described as follows: Half life in rat at 0.25 mg/kg, iv. The data set is classed as ADME, organism-based. Further details: dose 0.25 mg/kg, route intravenous. Particulars: in vivo. In short, it runs like this: as §1
Data set [5] deals with Rattus norvegicus. Description: Dose-normalized AUC in rat at 0.25 mg/kg, iv. It counts as ADME, organism-based. Further details: dose 0.25 mg/kg, route intravenous. Conditions: in vivo. In short, it runs like this:
as §1

Data set [6] in a line: Half life in rat at 0.25 mg/kg, iv co-administered with 4 mg/kg of ritonavir. Conditions: in vivo. The data set is classed as ADME, organism-based. The essentials:
(§2)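 Fed rats received 0.25 mg/kg intravenously as a DMSO/solutol/mannitol (2.5/10/87.5) solution, with ritonavir co-administered at 4 mg/kg.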

The test system of data set [7] is Rattus norvegicus. The experiment in a line: Dose-normalized AUC in rat at 0.25 mg/kg, iv co-administered with 4 mg/kg of ritonavir. Conditions: in vivo. It counts as ADME, organism-based. In short, it runs like this:
as §2

A short description of data set [8]: Plasma clearance in rat at 0.25 mg/kg, iv co-administered with 4 mg/kg of ritonavir. The data set is classed as ADME, organism-based. In short, it runs like this:
as §2

Take `[2H]C1([2H])Oc2ccc(S(=O)(=O)N(C[C@@]([2H])(O)[C@H](Cc3ccc(OC([2H])([2H])c4csc(C)n4)cc3)NC(=O)O[C@@]3([2H])CO[C@@]4([2H])OCC[C@H]43)C([2H])([2H])C([2H])(C([2H])([2H])[2H])C([2H])([2H])[2H])cc2O1`: the Stability entry in the data set on Hepatocyte [1] and in the data set with Hepatocyte [3] was “Unstable” in each case. In data set [2], this compound gave a clearance of 64 mL/min/kg. In data set [4], this compound gave a half-life of 12 min. The AUC/dose in the data set on Rattus norvegicus [5] was 64 ng·h/mL/mg.

Turning to `[2H]C1([2H])C[C@@H]2[C@H](O1)OC([2H])([2H])[C@]2([2H])OC(=O)N[C@@H](Cc1ccc(OC([2H])([2H])c2csc(C)n2)cc1)[C@]([2H])(O)CN(C([2H])([2H])C([2H])(C([2H])([2H])[2H])C([2H])([2H])[2H])S(=O)(=O)c1ccc2c(c1)OC([2H])([2H])O2`, the clearance in data set [2] is 59 mL/min/kg. Further, the half-life in data set [4] is 12 min. The compound further displayed an AUC/dose in the data set with Rattus norvegicus [5] of 59 ng·h/mL/mg.

On to `Cc1nc(COc2ccc(C[C@H](NC(=O)O[C@H]3CO[C@H]4OCC[C@H]43)[C@H](O)CN(CC(C)C)S(=O)(=O)c3ccc4c(c3)OCO4)cc2)cs1` [BRECANAVIR], for which the half-life in data set [6] was 132 min; in data set [4], 12 min. Moreover, the clearance in data set [2] was determined as 65 mL/min/kg; in data set [8] it was 5.4 mL/min/kg. The AUC/dose turned out to be 774 ng·h/mL/mg with Rattus norvegicus [7] and 66 ng·h/mL/mg with Rattus norvegicus [5].
